For test [1], the system named is Paracentrotus lividus. As to the kind of experiment: Antiproliferative activity in sea urchin embryo assessed as antimitotic activity by measuring cleavage alteration exposed for 8 to 20 mins after fertilization and 45 to 55 mins before first mitotic cycle completion measured 2.5 to […] after fertilization. It is filed as functional.
The nature of test [2]: Cytotoxicity against human NCI60 cells assessed as cell growth at 10 uM. As to conditions: read-out: Activity. It is filed as functional. The method, boiled down: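 NCI60 panel screened by the NCI Developmental Therapeutics Program at a single 10 µM concentration; mean cell growth percent reported.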
The subject of test [3] is Paracentrotus lividus. As to the kind of experiment: Antiproliferative activity in sea urchin embryo assessed as destabilization of microtubule by measuring embryo spinning after 15 mins to 20 hrs. It is filed as functional.
For test [4], the system named is Paracentrotus lividus. As to the kind of experiment: Antiproliferative activity in sea urchin embryo assessed as antimitotic activity by measuring cleavage arrest exposed for 8 to 20 mins after fertilization and 45 to 55 mins before first mitotic cycle completion measured 2.5 to […] after fertilization. It is filed as functional.
The target of a further test is Tubulin (Bos taurus, UniProt Q6B856+Q862L2+Q862F3). The experiment in a line: Inhibition of bovine tubulin polymerization by turbidity assay. It is filed as protein assay.

Each structure is given as a SMILES string.

Take `Nc1nonc1-c1nc2cc(Cl)ccc2[nH]1`: the EC in the test with Paracentrotus lividus [1] is 2 µM; in the test on Paracentrotus lividus [3], greater than 5 µM; with Paracentrotus lividus [4], greater than 4 µM. Besides, the growth at 10 µM in test [2] is 97.1%.
In the case of `CCC(=O)Nc1nonc1-c1nc2ccccc2n1Cc1ccc(F)cc1Cl`, the EC with Paracentrotus lividus [1], in the test with Paracentrotus lividus [3] and with Paracentrotus lividus [4] was greater than 4 µM each time. In test [2], the growth at 10 µM turned out to be 64.5%.
Turning to `Nc1nc(Cn2c(-c3nonc3N)nc3ccccc32)nc(N2CCCCC2)n1`, the EC in the test on Paracentrotus lividus [1] was 4 µM; in the test on Paracentrotus lividus [3], greater than 4 µM; with Paracentrotus lividus [4], greater than 4 µM. The growth at 10 µM in test [2] was found to be 87.7%.
For `c1ccc2[nH]c(-c3nonc3-n3cccc3)nc2c1`, the EC with Paracentrotus lividus [1], with Paracentrotus lividus [3] and with Paracentrotus lividus [4] was greater than 4 µM each time. For the same compound, the growth at 10 µM in test [2] was 104%.
On to `CC(=O)Nc1nonc1-c1nc2ccccc2n1Cc1ccccn1`, for which the EC in the test with Paracentrotus lividus [1], in the test on Paracentrotus lividus [3] and in the test with Paracentrotus lividus [4] was greater than 4 µM throughout. In addition, in test [2], the growth at 10 µM was 104%.
As to `N#Cc1ccc2[nH]c(-c3nonc3N)nc2c1`, the EC with Paracentrotus lividus [1], with Paracentrotus lividus [3] and in the test on Paracentrotus lividus [4] was greater than 4 µM each time. Besides, the growth at 10 µM in test [2] was 107%.
As to `Nc1nonc1-c1nc2ccccc2n1Cc1cccc(Br)c1`, the IC50 (as a rule, the concentration that gives 50% inhibition) at Tubulin was 2.04 µM.
Consider `Nc1nonc1-c1nc2ccccc2n1Cc1ccccn1`, for which the EC in the test on Paracentrotus lividus [1] is 2 µM; with Paracentrotus lividus [3], greater than 4 µM; in the test on Paracentrotus lividus [4], greater than 4 µM. Besides, the growth at 10 µM in test [2] was determined as 89.3%.
`Cc1cccc(C)c1NC(=O)Cn1c(-c2nonc2N)nc2ccccc21`: the EC in the test on Paracentrotus lividus [1], in the test with Paracentrotus lividus [3] and with Paracentrotus lividus [4] was greater than 4 µM throughout. In addition, the growth at 10 µM in test [2] is 90.2%.
The compound `Nc1nonc1-c1nc2ccccc2n1CC(=O)Nc1ccccc1Cl` had an IC50 on Tubulin of 7.36 µM.
